Laboratory results reported in ChEMBL document CHEMBL1126604, “Synthesis and antiviral activity of 5-thien-2-yl-2'-deoxyuridine analogues” (1993).
Values after ≈ are worked out from the molar mass of the structure shown.

Experiments:
Assay type in all cases: functional
Human alphaherpesvirus 3 [1] = test: Minimum inhibitory concentration required to reduce TK-VZV (07-1) virus-induced cytopathicity by 50%
Cytomegalovirus [2] = test: Minimum inhibitory concentration required to reduce cytomegalo virus (CMV (AD-169)) virus-induced cytopathicity by 50%; conditions: Human betaherpesvirus 5
Human alphaherpesvirus 3 [3] = test: Minimum inhibitory concentration required to reduce Varicella-Zoster virus (VZV (Oka)) virus-induced cytopathicity by 50%
Human alphaherpesvirus 3 [4] = test: Minimum inhibitory concentration required to reduce TK-VZV (YS/R) virus-induced cytopathicity by 50%
Human alphaherpesvirus 1 [5] = test: Minimum inhibitory concentration required to reduce thymidine kinase deficient-HSV-1 (VMW 1837) virus-induced cytopathicity by 50%
Mus musculus [6] = test: Survival of mice after intraperitoneal infection with HSV-1 (KOS) and oral administration of 25 mg/kg at day 12
Outline: (§1)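 Mice were infected intraperitoneally with HSV-1 (KOS), 10 mice per group. Drug was given by oral gavage once daily for 5 days, starting on the day of infection, at 25, 100 or 250 mg/kg per day. Vehicle was a 90:10 suspension of Sirupus Simplex and propylene glycol; the placebo group got the same syrup. Surviving mice were counted over 20 days.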

Mus musculus [7] = test: Survival of mice after intraperitoneal infection with HSV-1 (KOS) and oral administration of 100 mg/kg at day 6; outline: as §1
Cytomegalovirus [8] = test: Minimum inhibitory concentration required to reduce cytomegalo virus (CMV (Davis)) virus-induced cytopathicity by 50%; conditions: Human betaherpesvirus 5
Mus musculus [9] = test: Survival of mice after intraperitoneal infection with HSV-1 (KOS) and oral administration of 25 mg/kg at day 3; outline: as §1
Cell line [10] = test: Minimum concentration required to cause a microscopically detectable alteration of cell morphology; conditions: Homo sapiens
Outline: (§2)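 Cytotoxicity read as the minimum concentration causing a microscopically detectable alteration of normal cell morphology. Cells were human embryonic skin-muscle (E6SM) or human embryonic lung (HEL), seeded in 96-well plates.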

Mus musculus [11] = test: Survival of mice after intraperitoneal infection with HSV-1 (KOS) and oral administration of 250 mg/kg at day 3; outline: as §1
Mus musculus [12] = test: Survival of mice after intraperitoneal infection with HSV-1 (KOS) and oral administration of 250 mg/kg at day 20; outline: as §1
Mus musculus [13] = test: Survival of mice after intraperitoneal infection with HSV-1 (KOS) and oral administration of 250 mg/kg at day 12; outline: as §1
Human alphaherpesvirus 1 [14] = test: Minimum inhibitory concentration required to reduce herpes simplex virus-1 (HSV-1 (KOS)) virus-induced cytopathicity by 50%
Mus musculus [15] = test: Survival of mice after intraperitoneal infection with HSV-1 (KOS) and oral administration of 100 mg/kg at day 9; outline: as §1
Mus musculus [16] = test: Survival of mice after intraperitoneal infection with HSV-1 (KOS) and oral administration of 100 mg/kg at day 12; outline: as §1
Mus musculus [17] = test: Survival of mice after intraperitoneal infection with HSV-1 (KOS) and oral administration of 250 mg/kg at day 9; outline: as §1
Human alphaherpesvirus 1 [18] = test: Minimum inhibitory concentration required to reduce thymidine kinase deficient-HSV-1 (B2006) virus-induced cytopathicity by 50%
Human alphaherpesvirus 2 [19] = test: Minimum inhibitory concentration required to reduce herpes simplex virus-2 (HSV-2 (G)) virus-induced cytopathicity by 50%
Mus musculus [20] = test: Survival of mice after intraperitoneal infection with HSV-1 (KOS) and oral administration of 100 mg/kg at day 0; outline: as §1
Mus musculus [21] = test: Survival of mice after intraperitoneal infection with HSV-1 (KOS) and oral administration of 100 mg/kg at day 3; outline: as §1
Human alphaherpesvirus 2 [22] = test: Minimum inhibitory concentration required to reduce herpes simplex virus-2 (HSV-2 (196)) virus-induced cytopathicity by 50%
Vaccinia virus = test: Minimum inhibitory concentration required to reduce vaccinia virus (VV) virus-induced cytopathicity by 50%; conditions: Orthopoxvirus vaccinia
Mus musculus [23] = test: Survival of mice after intraperitoneal infection with HSV-1 (KOS) and oral administration of 250 mg/kg at day 0; outline: as §1
Mus musculus [24] = test: Survival of mice after intraperitoneal infection with HSV-1 (KOS) and oral administration of 25 mg/kg at day 6; outline: as §1
Mus musculus [25] = test: Survival of mice after intraperitoneal infection with HSV-1 (KOS) and oral administration of 25 mg/kg at day 20; outline: as §1
[26] = Minimum inhibitory concentration required to reduce virus-induced cell growth by 50%; conditions: Homo sapiens
Mus musculus [27] = test: Survival of mice after intraperitoneal infection with HSV-1 (KOS) and oral administration of 25 mg/kg at day 9; outline: as §1
[28] = system: Vesicular stomatitis virus; test: Minimum inhibitory concentration required to reduce VSV virus-induced cytopathicity by 50%
Mus musculus [29] = test: Survival of mice after intraperitoneal infection with HSV-1 (KOS) and oral administration of 250 mg/kg at day 6; outline: as §1
Mus musculus [30] = test: Survival of mice after intraperitoneal infection with HSV-1 (KOS) and oral administration of 100 mg/kg at day 20; outline: as §1
Mus musculus [31] = test: Survival of mice after intraperitoneal infection with HSV-1 (KOS) and oral administration of 25 mg/kg at day 0; outline: as §1
Human alphaherpesvirus 1 [32] = test: Minimum inhibitory concentration required to reduce herpes simplex virus-1 (HSV-1 (McIntyre)) virus-induced cytopathicity by 50%
Human alphaherpesvirus 1 [33] = test: Minimum inhibitory concentration required to reduce herpes simplex virus-1 (HSV-1 (F)) virus-induced cytopathicity by 50%
Human alphaherpesvirus 2 [34] = test: Minimum inhibitory concentration required to reduce herpes simplex virus-2 (HSV-2 (Lyons)) virus-induced cytopathicity by 50%
Cell line [35] = test: Minimum concentration required to cause a microscopically detectable alteration of human cells morphology; outline: as §2
Human alphaherpesvirus 1 [36] = test: Minimum inhibitory concentration required to reduce TK-HSV-1 (B2006) virus-induced cytopathicity by 50%

Row | Compound | MIC (Human alphaherpesvirus 3 [1]) | MIC (Cytomegalovirus [2]) | MIC (Human alphaherpesvirus 3 [3]) | MIC (Human alphaherpesvirus 3 [4]) | MIC (Human alphaherpesvirus 1 [5]) | No. of mice (Mus musculus [6]) | No. of mice (Mus musculus [7]) | MIC (Cytomegalovirus [8]) | No. of mice (Mus musculus [9]) | MIC (Cell line [10]) | MIC (Human alphaherpesvirus 1 [14]) | MIC (Human alphaherpesvirus 1 [18]) | MIC (Human alphaherpesvirus 2 [19]) | MIC (Human alphaherpesvirus 2 [22]) | MIC (Vaccinia virus) | MIC [26] | MIC [28] | MIC (Human alphaherpesvirus 1 [32]) | MIC (Human alphaherpesvirus 1 [33]) | MIC (Human alphaherpesvirus 2 [34]) | further results
1 | O=c1[nH]c(=O)n(C2O[C@H](CO)[C@@H](O)[C@@H]2O)cc1-c1ccc(Br)s1 (some centres not stated) | 40 µg/mL (≈ 98.7 µM) | 30 µg/mL (≈ 74 µM) | 0.05 µg/mL (≈ 0.123 µM) | 40 µg/mL (≈ 98.7 µM) | > 100 µg/mL | 2 | 8 | 35 µg/mL (≈ 86.4 µM) | 10 | > 40 µg/mL | 0.08 µg/mL (≈ 0.197 µM) | > 100 µg/mL | 70 µg/mL (≈ 173 µM) | 70 µg/mL (≈ 173 µM) | 20 µg/mL (≈ 49.4 µM) | > 50 µg/mL | > 100 µg/mL | 0.02 µg/mL (≈ 0.0494 µM) | 0.07 µg/mL (≈ 0.173 µM) | 20 µg/mL (≈ 49.4 µM) | No. of mice (Mus musculus [11]): 10; No. of mice (Mus musculus [12]): 5; No. of mice (Mus musculus [13]): 5; No. of mice (Mus musculus [15]): 1; No. of mice (Mus musculus [16]): 1; No. of mice (Mus musculus [17]): 5; No. of mice (Mus musculus [20]): 10; No. of mice (Mus musculus [21]): 10; No. of mice (Mus musculus [23]): 10; No. of mice (Mus musculus [24]): 10; No. of mice (Mus musculus [25]): 2; No. of mice (Mus musculus [27]): 2; No. of mice (Mus musculus [29]): 8; No. of mice (Mus musculus [30]): 1; No. of mice (Mus musculus [31]): 10
2 | O=c1[nH]c(=O)n([C@H]2C[C@H](O)[C@@H](CO)O2)cc1/C=C/Br [BRIVUDINE] | > 40 µg/mL | – | 0.004 µg/mL (≈ 0.012 µM) | > 40 µg/mL | 10 µg/mL (≈ 30 µM) | 3 | 9 | – | 10 | > 400 µg/mL | 0.01 µg/mL (≈ 0.03 µM) | > 200 µg/mL | 70 µg/mL (≈ 210 µM) | > 400 µg/mL | 0.2 µg/mL (≈ 0.6 µM) | > 50 µg/mL | > 200 µg/mL | 0.01 µg/mL (≈ 0.03 µM) | 0.02 µg/mL (≈ 0.06 µM) | 70 µg/mL (≈ 210 µM) | No. of mice (Mus musculus [11]): 10; No. of mice (Mus musculus [12]): 9; No. of mice (Mus musculus [13]): 10; No. of mice (Mus musculus [15]): 8; No. of mice (Mus musculus [16]): 8; No. of mice (Mus musculus [17]): 10; No. of mice (Mus musculus [20]): 10; No. of mice (Mus musculus [21]): 9; No. of mice (Mus musculus [23]): 10; No. of mice (Mus musculus [24]): 10; No. of mice (Mus musculus [25]): 3; No. of mice (Mus musculus [27]): 4; No. of mice (Mus musculus [29]): 10; No. of mice (Mus musculus [30]): 7; No. of mice (Mus musculus [31]): 10
3 | C[Si](C)(C)C#Cc1ccc(-c2cn([C@H]3C[C@H](O)[C@@H](CO)O3)c(=O)[nH]c2=O)s1 | 21 µg/mL (≈ 51.7 µM) | > 10 µg/mL | 0.2 µg/mL (≈ 0.492 µM) | 20 µg/mL (≈ 49.2 µM) | > 40 µg/mL | – | – | > 10 µg/mL | – | 100 µg/mL (≈ 246 µM) | 0.07 µg/mL (≈ 0.172 µM) | > 40 µg/mL | > 40 µg/mL | – | > 40 µg/mL | 10 µg/mL (≈ 24.6 µM) | > 40 µg/mL | – | – | – | –
4 | O=c1[nH]c(=O)n([C@H]2C[C@H](O)[C@@H](CO)O2)cc1-c1ccoc1 | > 40 µg/mL | 80 µg/mL (≈ 272 µM) | 50 µg/mL (≈ 170 µM) | > 40 µg/mL | > 200 µg/mL | – | – | 80 µg/mL (≈ 272 µM) | – | – | 0.5 µg/mL (≈ 1.7 µM) | 100 µg/mL (≈ 340 µM) | 150 µg/mL (≈ 510 µM) | 150 µg/mL (≈ 510 µM) | > 40 µg/mL | > 50 µg/mL | > 200 µg/mL | 0.07 µg/mL (≈ 0.238 µM) | 0.5 µg/mL (≈ 1.7 µM) | 30 µg/mL (≈ 102 µM) | MIC (Cell line [35]): > 40 µg/mL
5 | C#Cc1ccc(-c2cn([C@H]3C[C@H](O)[C@@H](CO)O3)c(=O)[nH]c2=O)s1 | 5 µg/mL (≈ 15 µM) | > 10 µg/mL | 0.25 µg/mL (≈ 0.748 µM) | 17 µg/mL (≈ 50.8 µM) | > 200 µg/mL | – | – | > 10 µg/mL | – | 400 µg/mL (≈ 1200 µM) | 0.4 µg/mL (≈ 1.2 µM) | – | > 200 µg/mL | > 200 µg/mL | > 200 µg/mL | 14 µg/mL (≈ 41.9 µM) | > 200 µg/mL | 0.2 µg/mL (≈ 0.598 µM) | 0.2 µg/mL (≈ 0.598 µM) | > 200 µg/mL | MIC (Human alphaherpesvirus 1 [36]): > 200 µg/mL
6 | O=c1[nH]c(=O)n([C@H]2C[C@H](O)[C@@H](CO)O2)cc1-c1cccs1 | 8 µg/mL (≈ 25.8 µM) | 60 µg/mL (≈ 193 µM) | 3 µg/mL (≈ 9.67 µM) | 30 µg/mL (≈ 96.7 µM) | > 100 µg/mL | – | – | 40 µg/mL (≈ 129 µM) | – | 100 µg/mL (≈ 322 µM) | 1.5 µg/mL (≈ 4.83 µM) | > 100 µg/mL | 50 µg/mL (≈ 161 µM) | 50 µg/mL (≈ 161 µM) | 20 µg/mL (≈ 64.4 µM) | 45 µg/mL (≈ 145 µM) | > 100 µg/mL | 0.3 µg/mL (≈ 0.967 µM) | 0.35 µg/mL (≈ 1.13 µM) | 20 µg/mL (≈ 64.4 µM) | –
